Data reported in publication PMC7318171 (Journal of Clinical Pharmacology, 2020).

Legend:
[1] = Measured physicochemical properties
[2] = Fraction unbound in plasma; format: in vitro ADME; settings: human
Absolute bioavailability = format: in vivo; settings: human, plasma
[3] = Mass balance study with 14C-labeled abemaciclib; format: in vivo, human
[4] = Clarithromycin interaction study; format: in vivo; settings: both, human, plasma, po, 50 mg
[5] = Rifampin interaction study; format: in vivo, human
Outline: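 Single oral 200‑mg dose given alone and again with rifampin 600 mg once daily. Plasma levels of parent and active metabolites were measured in both arms, and mean concentration–time profiles are shown with SDs. Cmax and AUC0‑∞ were taken, with Tmax as median (min‑max). The interaction was expressed as with/without‑rifampin ratios of AUC0‑∞ and Cmax.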

[6] = biological target: T1, organic cation transporter 1 (Homo sapiens, UniProt O15245); experiment: Hepatic uptake transporter substrate assessment, OCT1; format: in vitro ADME
T1 sequence (O15245 1-554): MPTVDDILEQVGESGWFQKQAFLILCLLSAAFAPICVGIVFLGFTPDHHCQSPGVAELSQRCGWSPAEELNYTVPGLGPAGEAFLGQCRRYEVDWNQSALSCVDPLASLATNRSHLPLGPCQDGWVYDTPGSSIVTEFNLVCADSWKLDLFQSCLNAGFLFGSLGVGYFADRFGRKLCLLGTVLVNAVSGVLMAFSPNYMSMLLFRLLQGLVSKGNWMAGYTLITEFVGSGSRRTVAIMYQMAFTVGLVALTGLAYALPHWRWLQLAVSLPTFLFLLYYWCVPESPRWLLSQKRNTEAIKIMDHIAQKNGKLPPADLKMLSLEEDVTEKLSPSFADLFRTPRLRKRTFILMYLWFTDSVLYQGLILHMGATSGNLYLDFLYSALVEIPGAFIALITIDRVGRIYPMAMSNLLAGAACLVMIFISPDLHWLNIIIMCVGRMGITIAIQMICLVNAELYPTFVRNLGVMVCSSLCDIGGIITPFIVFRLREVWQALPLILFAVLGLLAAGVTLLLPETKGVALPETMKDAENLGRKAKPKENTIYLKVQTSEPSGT

[7] = biological target: T2, organic anion–transporting polypeptide 1B1 (Homo sapiens, UniProt Q9Y6L6); experiment: Hepatic uptake transporter substrate assessment, OATP1B1; format: in vitro ADME
T2 sequence (Q9Y6L6 1-691): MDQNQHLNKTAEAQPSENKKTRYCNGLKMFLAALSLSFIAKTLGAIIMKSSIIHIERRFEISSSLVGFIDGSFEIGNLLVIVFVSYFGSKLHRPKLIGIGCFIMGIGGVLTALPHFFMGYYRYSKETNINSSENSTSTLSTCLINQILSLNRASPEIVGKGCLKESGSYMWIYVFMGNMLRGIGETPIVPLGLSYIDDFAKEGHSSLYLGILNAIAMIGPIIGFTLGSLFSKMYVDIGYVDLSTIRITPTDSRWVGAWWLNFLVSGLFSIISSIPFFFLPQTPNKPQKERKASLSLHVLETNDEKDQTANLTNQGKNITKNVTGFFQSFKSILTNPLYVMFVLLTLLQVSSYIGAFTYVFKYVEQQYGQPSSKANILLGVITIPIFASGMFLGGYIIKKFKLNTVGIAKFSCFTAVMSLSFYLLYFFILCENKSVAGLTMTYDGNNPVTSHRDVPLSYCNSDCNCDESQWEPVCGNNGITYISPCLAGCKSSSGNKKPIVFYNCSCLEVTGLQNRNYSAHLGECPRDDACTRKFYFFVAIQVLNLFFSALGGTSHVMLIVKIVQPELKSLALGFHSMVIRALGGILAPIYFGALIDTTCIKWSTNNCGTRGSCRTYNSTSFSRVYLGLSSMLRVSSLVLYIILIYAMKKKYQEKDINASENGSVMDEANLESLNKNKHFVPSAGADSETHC

[8] = biological target: T3, organic anion–transporting polypeptide 1B3 (Homo sapiens, UniProt Q9NPD5); experiment: Hepatic uptake transporter substrate assessment, OATP1B3; format: in vitro ADME
T3 sequence (Q9NPD5 1-702): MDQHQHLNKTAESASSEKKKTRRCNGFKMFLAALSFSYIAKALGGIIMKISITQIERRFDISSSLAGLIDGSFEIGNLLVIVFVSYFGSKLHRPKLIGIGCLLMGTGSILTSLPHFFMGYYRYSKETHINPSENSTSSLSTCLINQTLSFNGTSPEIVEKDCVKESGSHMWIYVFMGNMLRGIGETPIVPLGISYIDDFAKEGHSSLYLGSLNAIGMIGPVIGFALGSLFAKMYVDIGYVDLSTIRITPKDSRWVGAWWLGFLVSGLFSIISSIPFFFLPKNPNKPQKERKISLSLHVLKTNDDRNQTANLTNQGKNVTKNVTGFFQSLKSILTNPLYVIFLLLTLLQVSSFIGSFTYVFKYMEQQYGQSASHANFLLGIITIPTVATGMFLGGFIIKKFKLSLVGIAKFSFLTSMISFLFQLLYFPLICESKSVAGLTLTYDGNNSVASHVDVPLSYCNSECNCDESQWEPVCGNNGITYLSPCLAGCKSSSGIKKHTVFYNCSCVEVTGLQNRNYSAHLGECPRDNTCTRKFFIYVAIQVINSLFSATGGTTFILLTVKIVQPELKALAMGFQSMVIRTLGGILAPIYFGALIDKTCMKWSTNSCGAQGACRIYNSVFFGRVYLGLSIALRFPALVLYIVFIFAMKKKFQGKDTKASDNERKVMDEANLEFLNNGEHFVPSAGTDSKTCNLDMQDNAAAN

P‐glycoprotein = P‐glycoprotein (Homo sapiens, UniProt P08183); experiment: Efflux transporter substrate assessment in vitro, P-glycoprotein; format: in vitro ADME
Chain of P‐glycoprotein (P08183 whole entry): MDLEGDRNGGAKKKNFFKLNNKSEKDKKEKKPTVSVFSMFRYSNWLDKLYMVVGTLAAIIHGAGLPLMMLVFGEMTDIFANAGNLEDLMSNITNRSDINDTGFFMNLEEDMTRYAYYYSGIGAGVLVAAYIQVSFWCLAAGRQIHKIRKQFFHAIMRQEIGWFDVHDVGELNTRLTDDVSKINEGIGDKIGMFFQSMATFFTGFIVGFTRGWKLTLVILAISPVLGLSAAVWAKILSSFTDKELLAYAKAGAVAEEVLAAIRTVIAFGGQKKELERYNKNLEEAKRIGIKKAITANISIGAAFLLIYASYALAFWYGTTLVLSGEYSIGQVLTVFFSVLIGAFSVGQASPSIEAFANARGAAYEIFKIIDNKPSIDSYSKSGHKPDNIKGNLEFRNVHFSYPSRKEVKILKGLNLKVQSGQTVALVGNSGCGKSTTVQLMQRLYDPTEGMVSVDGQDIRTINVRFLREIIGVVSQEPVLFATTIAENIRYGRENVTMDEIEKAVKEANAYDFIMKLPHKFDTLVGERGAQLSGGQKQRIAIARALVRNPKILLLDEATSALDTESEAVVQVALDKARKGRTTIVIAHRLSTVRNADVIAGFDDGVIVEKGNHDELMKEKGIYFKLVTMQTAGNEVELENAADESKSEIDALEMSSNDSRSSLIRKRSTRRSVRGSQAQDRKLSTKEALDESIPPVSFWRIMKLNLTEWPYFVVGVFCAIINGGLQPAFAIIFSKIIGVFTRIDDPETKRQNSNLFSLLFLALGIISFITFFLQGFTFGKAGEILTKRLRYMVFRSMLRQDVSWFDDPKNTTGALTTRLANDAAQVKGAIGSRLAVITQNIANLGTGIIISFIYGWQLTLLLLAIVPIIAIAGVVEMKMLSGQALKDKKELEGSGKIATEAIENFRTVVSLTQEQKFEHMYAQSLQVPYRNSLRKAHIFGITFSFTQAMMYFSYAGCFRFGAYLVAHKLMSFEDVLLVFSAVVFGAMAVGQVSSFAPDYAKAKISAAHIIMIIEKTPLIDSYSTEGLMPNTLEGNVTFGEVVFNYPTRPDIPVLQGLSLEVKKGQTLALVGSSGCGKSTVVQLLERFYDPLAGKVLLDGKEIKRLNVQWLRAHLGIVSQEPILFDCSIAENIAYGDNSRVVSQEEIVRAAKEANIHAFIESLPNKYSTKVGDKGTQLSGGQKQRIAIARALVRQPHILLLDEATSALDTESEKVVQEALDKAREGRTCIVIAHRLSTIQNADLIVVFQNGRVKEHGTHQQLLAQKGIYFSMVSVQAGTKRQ

[9] = biological target: T4, breast cancer resistance protein (Homo sapiens, UniProt Q9UNQ0); experiment: Efflux transporter substrate assessment in vitro, BCRP; format: in vitro ADME
T4 sequence (Q9UNQ0 1-655): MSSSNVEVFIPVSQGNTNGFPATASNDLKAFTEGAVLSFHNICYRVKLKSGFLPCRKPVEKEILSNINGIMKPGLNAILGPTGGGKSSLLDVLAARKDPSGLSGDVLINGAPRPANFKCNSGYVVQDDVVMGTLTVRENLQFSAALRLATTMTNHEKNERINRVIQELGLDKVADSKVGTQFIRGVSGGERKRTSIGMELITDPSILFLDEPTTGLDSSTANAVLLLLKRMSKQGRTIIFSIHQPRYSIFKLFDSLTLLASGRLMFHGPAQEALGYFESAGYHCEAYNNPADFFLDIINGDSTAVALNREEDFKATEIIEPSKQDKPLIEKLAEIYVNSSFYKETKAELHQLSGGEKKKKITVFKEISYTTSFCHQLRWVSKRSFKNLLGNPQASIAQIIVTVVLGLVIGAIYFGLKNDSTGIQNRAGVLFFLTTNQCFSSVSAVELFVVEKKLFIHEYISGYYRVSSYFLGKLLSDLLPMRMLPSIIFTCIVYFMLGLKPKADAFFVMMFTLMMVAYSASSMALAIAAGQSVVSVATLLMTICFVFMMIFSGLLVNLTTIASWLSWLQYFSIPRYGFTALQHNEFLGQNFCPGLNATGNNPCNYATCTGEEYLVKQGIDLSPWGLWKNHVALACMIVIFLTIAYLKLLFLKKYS

[10] = Biopharmaceutic properties; format: physicochemical
CDK4/cyclin D1 = settings: read-out: CDK4/cyclin D1 half‐maximal inhibitory concentration, mean ± SD; measured in vitro; cited from earlier work
[11] = cited from earlier work
[12] = PBPK model input and disposition parameters
[13] = cited from earlier work; remark: listed apart in the source
[14] = both, human, plasma, po, 200 mg

Compound: CCN1CCN(Cc2ccc(Nc3ncc(F)c(-c4cc(F)c5nc(C)n(C(C)C)c5c4)n3)nc2)CC1 [Abemaciclib]
- logP ([1]; octanol/water): 3.36
- pKa ([1]; pKa 2 (basic)): 4.48
- fraction unbound [2]: 0.0557
- half-life (Absolute bioavailability): 29.3 h
- Vd (Absolute bioavailability; iv, 0.4 mg): 8.93 L/kg
- clearance (Absolute bioavailability; iv, 0.4 mg): 400 mL/min
- percentage of parent in feces ([3]; 14C study): 6.76%
- radioactivity excreted in urine ([3]; human mass balance study): 4%
- CL renal ([3]; human, urine, oral, 150 mg): 16.7 mL/min
- Fa (fraction absorbed) ([3]; oral dose, estimated from mass balance study, equation 1): 0.91
- AUC [4]: 2230 ng·h/mL
- Cmax [4]: 70 ng/mL
- Tmax [4]: 4.03 h
- half-life [4]: 28.8 h
- AUC [5, 14]: 4570 ng·h/mL
- Cmax [5, 14]: 134 ng/mL
- Tmax [5, 14]: 8 h
- half-life [5, 14]: 25.2 h
- decrease of AUC ([5]; with rifampin, observed): 95%
- substrate of organic cation transporter 1 [6]: not substrates
- substrate of organic anion–transporting polypeptide 1B1 [7]: not substrates
- substrate of organic anion–transporting polypeptide 1B3 [8]: not substrates
- substrate of P‐glycoprotein (P‐glycoprotein): substrate
- substrate of breast cancer resistance protein [9]: substrate
- permeability (in words) [10]: high permeability
- solubility (in words) [10]: high solubility
- increase of AUC by a high‐fat and high‐calorie meal ([11]; abemaciclib and active species): 9%
- FG in the PBPK model ([12]; 200‐mg dose): 0.74
- FG (fraction escaping first‐pass metabolism in the gut), calculated ([12]; 200‐mg oral dose, equation 5): approximately 0.77
- FH (fraction escaping first‐pass metabolism in the liver) ([12]; 200‐mg oral dose, equations 2-4): 0.64

Compound: COc1ccccc1Oc1c(NS(=O)(=O)c2ccc(C(C)(C)C)cc2)nc(-c2ncccn2)nc1OCCO [Bosentan]
- Cmax ratio with and without ketoconazole ([13]; bosentan 125 mg BID 5 days, ketoconazole 200 mg QD): 1.62

Compound: Cc1ncc2n1-c1ccc(Cl)cc1C(c1ccccc1F)=NC2 [Midazolam]
- increase in AUC extrapolated to infinity ([13]; IV midazolam with clarithromycin): 3.5 fold
